In brackets after ≈: the same amount, converted by molar mass.
How the values were obtained:
Type in all cases: functional
Staphylococcus aureus = test: Antibacterial activity against Staphylococcus aureus ATCC 33591 assessed as reduction in bacterial growth by Mueller-Hinton broth based assay
How it was run: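 Broth MIC by standard procedure in Mueller-Hinton broth, for both B. subtilis 168 and S. aureus ATCC 33591.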

[1] = tested on: Mycolicibacterium smegmatis; test: Antimycobacterial activity against Mycobacterium smegmatis MC2 155 assessed as inhibition of bacterial growth measured after 2 days by resazurin dye based analysis; settings: MC2 155, 48 h, time 2 day
How it was run: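 Strains grown in 7H9 broth with 0.2% glycerol, 10% OADC and 0.05% Tween-80. Inoculum was about 5 × 10^5 CFU/mL, checked by plating on 7H10/OADC agar to be 3–8 × 10^5. Read at 2 days for M. smegmatis and 7 days for M. tuberculosis H37Ra, M. bovis and M. avium. Resazurin 30 μg/mL was then added for one further day. Values are averages of at least two experiments.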

Enterococcus faecium [2] = test: Antibacterial activity against vancomycin-resistant Enterococcus faecium ATCC 700221 assessed as inhibition of bacterial growth by Mueller-Hinton broth based assay
Enterococcus faecalis = test: Antibacterial activity against vancomycin-resistant Enterococcus faecalis ATCC 51299 assessed as inhibition of bacterial growth by Mueller-Hinton broth based assay
Enterococcus faecium [3] = test: Antibacterial activity against wild type Enterococcus faecium ATCC 19434 assessed as inhibition of bacterial growth by Mueller-Hinton broth based assay
Enterococcus gallinarum = test: Antibacterial activity against vancomycin-resistant Enterococcus gallinarum ATCC 49573 assessed as inhibition of bacterial growth by Mueller-Hinton broth based assay
Enterococcus faecium [4] = test: Antibacterial activity against Enterococcus faecium WCC 0491 assessed as inhibition of bacterial growth by Mueller-Hinton broth based assay
Enterococcus faecium [5] = test: Antibacterial activity against Enterococcus faecium WCC 0492 assessed as inhibition of bacterial growth by Mueller-Hinton broth based assay
Enterococcus faecium [6] = test: Antibacterial activity against Enterococcus faecium WCC 0495 assessed as inhibition of bacterial growth by Mueller-Hinton broth based assay
Enterococcus faecium [7] = test: Antibacterial activity against Enterococcus faecium WCC 0498 assessed as inhibition of bacterial growth by Mueller-Hinton broth based assay
Enterococcus faecium [8] = test: Antibacterial activity against Enterococcus faecium WCC 0499 assessed as inhibition of bacterial growth by Mueller-Hinton broth based assay
Enterococcus faecium [9] = test: Antibacterial activity against Enterococcus faecium WCC 0500 assessed as inhibition of bacterial growth by Mueller-Hinton broth based assay
Enterococcus faecium [10] = test: Antibacterial activity against Enterococcus faecium WCC 0502 assessed as inhibition of bacterial growth by Mueller-Hinton broth based assay
Enterococcus faecium [11] = test: Antibacterial activity against Enterococcus faecium WCC 0506 assessed as inhibition of bacterial growth by Mueller-Hinton broth based assay
Enterococcus faecium [12] = test: Antibacterial activity against Enterococcus faecium WCC 0516 assessed as inhibition of bacterial growth by Mueller-Hinton broth based assay
Enterococcus faecium [13] = test: Antibacterial activity against Enterococcus faecium WCC 0524 assessed as inhibition of bacterial growth by Mueller-Hinton broth based assay
Enterococcus faecium [14] = test: Antibacterial activity against Enterococcus faecium WCC 0528 assessed as inhibition of bacterial growth by Mueller-Hinton broth based assay
Enterococcus faecium [15] = test: Antibacterial activity against Enterococcus faecium WCC 0533 assessed as inhibition of bacterial growth by Mueller-Hinton broth based assay
Enterococcus faecium [16] = test: Antibacterial activity against Enterococcus faecium WCC 0534 assessed as inhibition of bacterial growth by Mueller-Hinton broth based assay
Enterococcus faecium [17] = test: Antibacterial activity against Enterococcus faecium WCC 0537 assessed as inhibition of bacterial growth by Mueller-Hinton broth based assay
Enterococcus faecium [18] = test: Antibacterial activity against Enterococcus faecium WCC 0586 assessed as inhibition of bacterial growth by Mueller-Hinton broth based assay
Enterococcus faecium [19] = test: Antibacterial activity against vancomycin-resistant Enterococcus faecium WCC 0541 assessed as inhibition of bacterial growth by Mueller-Hinton broth based assay
Enterococcus faecium [20] = test: Antibacterial activity against Enterococcus faecium WCC 0545 assessed as inhibition of bacterial growth by Mueller-Hinton broth based assay
Enterococcus faecium [21] = test: Antibacterial activity against Enterococcus faecium WCC 0553 assessed as inhibition of bacterial growth by Mueller-Hinton broth based assay
Enterococcus faecium [22] = test: Antibacterial activity against Enterococcus faecium WCC 0558 assessed as inhibition of bacterial growth by Mueller-Hinton broth based assay
Enterococcus faecium [23] = test: Antibacterial activity against Enterococcus faecium WCC 0587 assessed as inhibition of bacterial growth by Mueller-Hinton broth based assay
[24] = tested on: Mycolicibacterium fortuitum; test: Antimycobacterial activity against Mycobacterium fortuitum ATCC 6891 assessed as inhibition of bacterial growth measured after 2 days by resazurin dye based analysis; settings: ATCC 6891, 48 h, time 2 day
How it was run: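 Cultured in 7H9 with 0.2% glycerol, 10% OADC and 0.05% Tween-80. Inoculum diluted to ~5 × 10^5 CFU/mL and confirmed at 3–8 × 10^5 by plating on 7H10 agar. Growth read at 2 days, then 30 μg/mL resazurin added for one more day. Values averaged from at least two experiments.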

Question: What does the source list for `CN1C(=O)[C@@H]2NC(=O)[C@@H]3NC(=O)[C@@H](c4ccc(O)cc4)NC(=O)[C@H](NC(=O)C(N)c4ccc(O)cc4)Cc4c[nH]c5cc(ccc45)-c4cc3cc(c4O)Oc3ccc(cc3)C[C@H]1C(=O)N[C@@H](C(=O)O)c1ccc(O)c(c1)Oc1ccc2cc1` (some centres not stated)?
Answer: MIC (Staphylococcus aureus): 8 µg/mL (≈ 7.14 µM); MIC [1]: 8 µg/mL (≈ 7.14 µM); MIC (Enterococcus faecium [2]): 8 µg/mL (≈ 7.14 µM); MIC (Enterococcus faecalis): 8 µg/mL (≈ 7.14 µM); MIC (Enterococcus faecium [3]): 8 µg/mL (≈ 7.14 µM); MIC (Enterococcus gallinarum): 8 µg/mL (≈ 7.14 µM); MIC (Enterococcus faecium [4]): 4 µg/mL (≈ 3.57 µM); MIC (Enterococcus faecium [5]): 8 µg/mL (≈ 7.14 µM); MIC (Enterococcus faecium [6]): 8 µg/mL (≈ 7.14 µM); MIC (Enterococcus faecium [7]): 8 µg/mL (≈ 7.14 µM); MIC (Enterococcus faecium [8]): 8 µg/mL (≈ 7.14 µM); MIC (Enterococcus faecium [9]): 8 µg/mL (≈ 7.14 µM); MIC (Enterococcus faecium [10]): 4 µg/mL (≈ 3.57 µM); MIC (Enterococcus faecium [11]): 4 µg/mL (≈ 3.57 µM); MIC (Enterococcus faecium [12]): 8 µg/mL (≈ 7.14 µM); MIC (Enterococcus faecium [13]): 4 µg/mL (≈ 3.57 µM); MIC (Enterococcus faecium [14]): 8 µg/mL (≈ 7.14 µM); MIC (Enterococcus faecium [15]): 8 µg/mL (≈ 7.14 µM); MIC (Enterococcus faecium [16]): 4 µg/mL (≈ 3.57 µM); MIC (Enterococcus faecium [17]): 8 µg/mL (≈ 7.14 µM); MIC (Enterococcus faecium [18]): 8 µg/mL (≈ 7.14 µM); MIC (Enterococcus faecium [19]): 8 µg/mL (≈ 7.14 µM); MIC (Enterococcus faecium [20]): 8 µg/mL (≈ 7.14 µM); MIC (Enterococcus faecium [21]): 8 µg/mL (≈ 7.14 µM); MIC (Enterococcus faecium [22]): 8 µg/mL (≈ 7.14 µM); MIC (Enterococcus faecium [23]): 8 µg/mL (≈ 7.14 µM); MIC [24]: 8 µg/mL (≈ 7.14 µM)
